Only some compounds are listed: those with a hit (about 9.2% of all), similar ones and a draw of the others.
HCT116 PTEN-null = growth suppression of PTEN-null HCT116, primary screen, cell-based, CellTiter-Glo; HCT116 PTEN-null viability, 60 h; stronger effect = lower value; viability, % at 10 µM; actives 1.2% (n = 140,000); AID 827, 2007;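 active = viability at or below a set limit, 4 SD under the median of all tested compounds, cut at about 3.7% in these data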;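 note: PTEN knockout HCT116 line with beta catenin targeted HCT116 as companion control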
bCat KO growth = primary screen for growth suppressors in beta-catenin knockout HCT116 cells (colon tumor, human). HCT116 beta-catenin knockout viability, CellTiter-Glo, 60 h; stronger effect = lower value. viability, % at 10 µM. actives 1.5% (n = 140,000);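 active = viability at or under a set limit, the compound median less 4 SD, cut at about 6% in these data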;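 note: 0% = Hyamine 1622 control at 20 µM and 100% = untreated cell control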
L major viab = Leishmania major promastigote growth inhibition, primary screen | Leishmania major promastigotes, resazurin fluorescence viability | AID 1063, 2008 | inhibition, % at 10 µM | actives 9% (n = 200,000); in the data active = inhibition above about 50%;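 note: promastigotes grown with compound for 44 hours at 28 °C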
Autophagy HCS = autophagy modulators in MEF cells, primary screen, imaging, high-content, MEF GFP-LC3; AID 463193, 2010; actives 0.98% (n = 190,000); MEF GFP-LC3 puncta imaging; test concentration mostly 10 µM; calls only at 10 µM (by protocol);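 active = percentage of spot-positive cells more than 3 SD above its plate mean, without a fluorescence outlier flag or 80% toxicity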;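 note: spot-positive cell cutoff set from DMSO-treated cells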
Dynein cargo inh = inhibitors of GR-EGFP nuclear translocation, primary screen, dynein cargo transport inhibitor project, imaging, high-content, 3617.4 mouse cells; test concentration mostly 20 µM; stimulated with dexamethasone, 1 µM; stronger effect = lower value; z-score, hits read low; actives 0.47% (n = 220,000);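 active = plate z-score of nuclear minus cytoplasmic receptor signal below a set negative limit, without overly bright fluorescence or cell loss, cut at about -3.5 in these data, passing the limit was not always enough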;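 note: z-score of nuclear minus cytoplasmic ring GR-EGFP intensity difference per well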
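Also added: dexamethasone, 1.0 µM final. Medium: tet-free, stripped-serum medium. Detection: fixed, Hoechst-stained cells imaged at 10x for EGFP. Read-out: nuclear-to-cytoplasmic GR-EGFP distribution per well. Times: induction 48 h, compound 1 h, agonist 30 min.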
Numbers without * were called inactive; i = inactive; nt = not tested or not shown; + = active, no number.

SMILES	HCT116 PTEN-null	bCat KO growth	L major viab	Autophagy HCS	Dynein cargo inh
COc1ccc(N2CCN(C(CNC(=O)C(=O)NCc3cccs3)c3ccco3)CC2)cc1 (stereo not drawn)	nt	nt	6	i	0.19
C#CCOCCOCCOCCNc1nc(N2CCN(C(=O)[C@H](Cc3cc4ccccc4[nH]3)n3cc([C@@H](N)C(C)CC)nn3)CC2)nc(N2CCN(C(=O)[C@H](Cc3cc4ccccc4[nH]3)n3cc([C@@H](N)CC(C)C)nn3)CC2)n1 (stereo partly drawn)	nt	nt	-5	i	-1.2
Clc1ccccc1OCCN1CCC(Cc2ccccc2)CC1	nt	nt	90*	i	0.4
COc1ccccc1NC(=O)N1CCC(C(=O)c2ccc(F)cc2)CC1	91	96	-3	i	-0.018
Cc1ccc(C(C(=O)NC2CCCCC2)N(Cc2ccco2)C(=O)Cn2cnc3ccccc32)cc1 (stereo not drawn)	64	67	60*	i	0.58
COc1cc2c(cc1OC)CN(c1nc(CN3CCCC3)nc3sc(C)c(C)c13)CC2	nt	nt	50	i	-0.68
CNC(=O)NC(=O)C(C)OC(=O)CCCSc1nc2ccccc2s1 (stereo not drawn)	87	88	65*	i	-0.19
O=C(Oc1cccc2cccnc12)c1cccs1	1.9*	4.1*	100*	i	-0.76
COc1ccc(NC(=O)c2ccccc2NC(=O)CSc2ccc(Cl)cc2)cc1	7	9	-1	+	-0.56
COc1cc2nc3c4ccccc4n(CC#N)c3nc2cc1OC	89	90	-2	i	-0.65
COc1ccc(Sc2nnc(Cc3ccccc3)c3ccccc23)cc1	19	25	85*	i	-2.2
CC1=NOC(=O)/C1=C/c1ccc(N(C)C)cc1	84	90	10	i	0.45
CC1=CC(C)(C)N2C(=O)C3(C(C#N)=C(N)Oc4cc(C)oc(=O)c43)c3cc(C)cc1c32 (stereo not drawn)	nt	nt	91*	i	1.7
OC(CN1C2=NCCN2c2ccccc21)c1ccccc1 (stereo not drawn)	88	92	9	i	-0.94
Cc1ccn2c(Nc3ccc4c(c3)OCO4)c(-c3ccccn3)nc2c1	14	14	100*	i	-0.55
COc1ccc(Cl)cc1NC(=S)N(CCCN1CCOCC1)Cc1cn(C)c2ccccc12	64	69	100*	i	0.21
CN(C)S(=O)(=O)c1cccc(N=C2NN=C(c3ccccc3)CS2)c1	3.8*	5.2*	-6	i	0.66
O=C(Oc1ccccc1/C=C\C(=O)c1cc2ccccc2o1)c1ccccc1	2.4*	2.3*	92*	i	-3.1
CCC(=O)NC(c1ccc(OC)cc1)c1cc(Cl)c2cccnc2c1O (stereo not drawn)	nt	nt	98*	i	0.011
CC/C(=N/NC(=O)c1ccc(Br)cc1)c1ccc(OCCN2CCOCC2)cc1	96	88	-5	i	-0.081
C/C(N)=C(/C#N)C(=O)COC(=O)C(c1ccccc1)c1ccccc1	nt	nt	73*	i	0.66
Cc1ccccc1OCc1nc(-c2ccc(NC(=O)c3cccs3)cc2)no1	90	87	71*	i	-0.64
O=C(COC(=O)CC(c1ccccc1)c1ccccc1)NCc1ccc(Cl)cc1	75	77	69*	i	0.19
Cc1c(NC(=O)C(Sc2ccccc2)c2ccccc2)cccc1[N+](=O)[O-] (stereo not drawn)	71	64	7	i	0.15
Cc1ccc(/C(N)=N/OC(=O)CSc2ccccc2)cc1	nt	nt	-7	i	0.4
SMILES	HCT116 PTEN-null	bCat KO growth	L major viab	Autophagy HCS	Dynein cargo inh
CC1=NN(C(=O)Cn2nc([N+](=O)[O-])cc2C)C(O)(C(F)(F)F)C1 (stereo not drawn)	105	95	45	i	-0.76
CC(C)OCCCNC(=O)Cc1ccc(Br)cc1	nt	nt	-3	i	-0.0046
O=C(CN1CCCCCC1)N/N=C/c1ccc(Cl)c(Cl)c1	107	96	88*	i	-0.39
COc1ccccc1Sc1nc(-c2ccccn2)ncc1OC	nt	nt	83*	i	-0.75
Cc1cc(C(F)F)nn1CC(=O)N1CCSCC1	94	97	2	i	-0.12
CCCCNC(=O)CSc1nc(N)c(C(=O)Nc2ccc(OC)cc2)s1	nt	nt	nt	nt	0.0078
O=C(CCC1CCCC1)N1CCC(N2CCCCCC2)CC1	90	85	91*	i	0.47
O=C(O)CC(NCc1ccco1)C(=O)Nc1cccc(O)c1 (stereo not drawn)	nt	nt	nt	nt	-0.33
O=c1c2nnn(-c3ccccc3)c2ncn1C/C=C/c1ccccc1	nt	nt	-10	i	0.16
C/C(=N/OC(=O)C1CC1)c1cc(-c2ccc(Cl)cc2)no1	nt	nt	-4	i	1.7
Clc1ccc(/C=N/Nc2nc(Cl)nc3ccccc23)cc1	80	88	12	i	0.13
O=C(COc1ccc(-c2ccccc2)cc1)N/N=C/c1ccccc1Br	86	85	-3	i	-0.68
CCCCCCSC1=C(C#N)C(c2ccc(O)cc2)CC(=O)N1 (stereo not drawn)	79	87	10	i	-0.53
CC(=O)Nc1ccc(/C(C)=N/NC(=O)C2CC2c2ccccc2)cc1 (stereo not drawn)	101	95	0	i	0.21
COC(=O)c1sccc1NC(=O)c1cc(-c2cccc(C)c2)nc2ccccc12	0.8*	2.0*	11	i	-0.61
Cc1cccc(NC(=S)N2CCN(Cc3ccc4c(c3)OCO4)CC2)c1C	92	89	90*	i	-0.17
CCCP(=O)(CCC)CCP(=O)(c1ccccc1)c1ccccc1	88	90	-5	i	-0.13
COc1cc2c(cc1OC)C(C1C(=O)CC(C)(C)CC1=O)N(C(=O)CCl)CC2 (stereo not drawn)	102	101	26	i	0.7
COc1ccccc1N1CCN(C2CCN(C3CCC(c4ccccc4)CC3)CC2)CC1 (stereo not drawn)	nt	nt	99*	i	1.2
CN(CCCNC(=O)COc1cc(=O)n(C)c2ccccc12)Cc1ccccc1	80	82	-4	i	-0.8
COc1cnc(-c2ccccn2)nc1NC(C)C	nt	nt	100*	i	-0.86
COc1cc(C(C)=O)ccc1OCC(O)CN1CCN(S(=O)(=O)c2ccccc2)CC1 (stereo not drawn)	88	99	6	i	1.3
Cc1cc(C(=O)CN2CCCC2)c(C)n1-c1ccc(Cl)cc1	nt	nt	53*	i	0.021
Cc1[nH]c2ccc(F)cc2c1CCN(Cc1ccncc1)C(=S)Nc1cccc(F)c1	nt	nt	99*	i	0.44
CN(Cc1ccccc1)c1nc2c(c(=O)[nH]c(=O)n2C)n1CCCc1ccccc1	56	59	54*	i	-1.1
c1ccc(OCCN2CCN(Cc3nc(-c4ccc5c(c4)OCO5)no3)CC2)cc1	nt	nt	68*	i	-0.41
COc1ccc(-n2cnnc2SCc2csc(-c3ccccc3)n2)cc1	94	97	-2	i	-1.1
O=C(O)CCCN1C(=O)NC2NC(=O)NC21 (stereo not drawn)	94	98	-5	+	-0.9
O=C(Nc1ccc(Oc2nnc(-c3ccccc3)c3ccccc23)cc1)c1ccccc1	64	77	77*	i	0.5

Screens (PubChem BioAssay)
